Measurements: ChEMBL document CHEMBL4680238, “Novel octapeptide-DTX prodrugs targeting MMP-7 as effective agents for the treatment of colorectal cancer with lower systemic toxicity” (Eur J Med Chem, 2020)
pIC50: −log10 of the molar value. Residues, ends and D or L forms follow the SMILES beside them. *: point of attachment. X2 = CC(=O)O[C@@]12CO[C@@H]1C[C@H](O)[C@@]1(C)C(=O)[C@H](O)C3=C(C)[C@@H](OC(=O)[C@H](OC(=O)OCc4ccc(N*)cc4)[C@@H](NC(=O)OC(C)(C)C(F)(F)F)c4ccccc4)C[C@@](O)([C@@H](OC(=O)c4cccc(F)c4)[C@H]21)C3(C)C; X1 = CC(=O)O[C@@]12CO[C@@H]1C[C@H](O)[C@@]1(C)C(=O)[C@H](O)C3=C(C)[C@@H](OC(=O)[C@H](OC(=O)OCc4ccc(N*)cc4)[C@@H](NC(=O)OC(C)(C)C)c4ccccc4)C[C@@](O)([C@@H](OC(=O)c4ccccc4)[C@H]21)C3(C)C

Columns and labels:
[1] = Half life in Sprague-Dawley rat plasma t 50 ug/ml up to 72 hrs by RP-HPLC analysis; type: ADME, cell-free; settings: dose 50 µg/ml
[2] = Half life of compound in PBS buffer at pH 7.4 at 50 ug/ml up to 72 hrs by RP-HPLC analysis; type: physicochemical; settings: dose 50 µg/ml
HCT-116 = experiment: Cytotoxicity against human HCT-116 cells assessed as reduction in cell viability after 48 hrs by MTT assay; type: functional, cell-based; settings: HCT-116, 48 h
Summary of the method: (§1)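 Cells seeded at 5000/well and precultured 1 day. HCT116 grown in McCoy's 5A + 10% FBS; SW620 and HEK293 in DMEM + 10% FBS; CCD18Co in DMEM + 15% FBS. Compounds from 0.1 M DMSO stocks were tested at 10^-10 to 10^-4 mol/L in sixplicate: HCT116 and HEK293 for 48 h, SW620 and CCD18Co for 72 h, at 37 °C, 5% CO2. MTT (5 mg/mL) added for 4 h, then A570 read; IC50 estimated.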

CCD-18Co = experiment: Cytotoxicity against human CCD-18Co cells assessed as reduction in cell viability after 72 hrs by MTT assay; type: cell-based; summary of the method: as §1
SW-620 = experiment: Cytotoxicity against human SW-620 cells assessed as reduction in cell viability after 72 hrs by MTT assay; type: functional, cell-based; settings: SW-620, 72 h; summary of the method: as §1
HEK293 = experiment: Cytotoxicity against HEK293 cells assessed as reduction in cell viability after 48 hrs by MTT assay; type: cell-based; settings: Homo sapiens, HEK293, 48 h; summary of the method: as §1

Row | Compound | half-life at 50 ug/ml [1] | half-life at 50 ug/ml [2] | pIC50 (HCT-116) | pIC50 (CCD-18Co) | pIC50 (SW-620) | pIC50 (HEK293)
1 | CC[C@H](C)[C@H](NC(=O)CNC(=O)[C@H](CCSC)NC(=O)[C@@H]1CCCN1C(=O)CNC(C)=O)C(=O)N[C@@H](C)C(=O)NCC(=O)N[C@@H](CCC(N)=O)C(=O)N[C@@H](CC(C)C)C(=O)Nc1ccc(COC(=O)O[C@@H](C(=O)O[C@H]2C[C@@]3(O)[C@@H](OC(=O)c4ccccc4)[C@@H]4[C@]5(OC(C)=O)CO[C@@H]5C[C@H](O)[C@@]4(C)C(=O)[C@H](O)C(=C2C)C3(C)C)[C@@H](NC(=O)OC(C)(C)C)c2ccccc2)cc1 (Ac-GPMGIAGQL-X1) | 23.9 h | > 72 h | 8.14 | < 3.70 | 5.94 | 4.96
2 | CC[C@H](C)[C@H](NC(=O)[C@H](C)NC(=O)[C@H](CCC(N)=O)NC(=O)[C@@H]1CCCN1C(=O)CNC(C)=O)C(=O)N[C@@H](C)C(=O)NCC(=O)N[C@@H](CCC(N)=O)C(=O)N[C@@H](CC(C)C)C(=O)Nc1ccc(COC(=O)O[C@@H](C(=O)O[C@H]2C[C@@]3(O)[C@@H](OC(=O)c4ccccc4)[C@@H]4[C@]5(OC(C)=O)CO[C@@H]5C[C@H](O)[C@@]4(C)C(=O)[C@H](O)C(=C2C)C3(C)C)[C@@H](NC(=O)OC(C)(C)C)c2ccccc2)cc1 (Ac-GPQAIAGQL-X1) | 12 h | > 72 h | 7.95 | < 3.70 | < 3.70 | 3.97
3 | CC[C@H](C)[C@H](NC(=O)[C@H](C)NC(=O)[C@H](CCC(N)=O)NC(=O)[C@@H]1CCCN1C(=O)CNC(C)=O)C(=O)N[C@@H](C)C(=O)NCC(=O)N[C@@H](CCC(N)=O)C(=O)N[C@@H](CC(C)C)C(=O)Nc1ccc(COC(=O)O[C@@H](C(=O)O[C@H]2C[C@@]3(O)[C@@H](OC(=O)c4cccc(F)c4)[C@@H]4[C@]5(OC(C)=O)CO[C@@H]5C[C@H](O)[C@@]4(C)C(=O)[C@H](O)C(=C2C)C3(C)C)[C@@H](NC(=O)OC(C)(C)C(F)(F)F)c2ccccc2)cc1 (Ac-GPQAIAGQL-X2) | 24 h | > 72 h | 8.27 | < 3.70 | 6.19 | 4.03
4 | CC(=O)NCC(=O)N1CCC[C@H]1C(=O)N[C@@H](CCC(N)=O)C(=O)NCC(=O)N[C@@H](CC(C)C)C(=O)N[C@@H](C)C(=O)NCC(=O)N[C@@H](CCC(N)=O)C(=O)N[C@@H](CC(C)C)C(=O)Nc1ccc(COC(=O)O[C@@H](C(=O)O[C@H]2C[C@@]3(O)[C@@H](OC(=O)c4cccc(F)c4)[C@@H]4[C@]5(OC(C)=O)CO[C@@H]5C[C@H](O)[C@@]4(C)C(=O)[C@H](O)C(=C2C)C3(C)C)[C@@H](NC(=O)OC(C)(C)C(F)(F)F)c2ccccc2)cc1 (Ac-GPQGLAGQL-X2) | 24.1 h | 48.3 h | 7.59 | < 3.70 | < 3.70 | 5.21

Further lines, with some results ahead:

Row | half-life at 50 ug/ml [1] | half-life at 50 ug/ml [2] | Compound | pIC50 (HCT-116) | pIC50 (CCD-18Co) | pIC50 (SW-620) | pIC50 (HEK293)
5 | 24 h | > 72 h | CC[C@H](C)[C@H](NC(=O)CNC(=O)[C@H](CCSC)NC(=O)[C@@H]1CCCN1C(=O)CNC(C)=O)C(=O)N[C@@H](C)C(=O)NCC(=O)N[C@@H](CCC(N)=O)C(=O)N[C@@H](CC(C)C)C(=O)Nc1ccc(COC(=O)O[C@@H](C(=O)O[C@H]2C[C@@]3(O)[C@@H](OC(=O)c4cccc(F)c4)[C@@H]4[C@]5(OC(C)=O)CO[C@@H]5C[C@H](O)[C@@]4(C)C(=O)[C@H](O)C(=C2C)C3(C)C)[C@@H](NC(=O)OC(C)(C)C(F)(F)F)c2ccccc2)cc1 (Ac-GPMGIAGQL-X2) | 7.68 | < 3.70 | < 3.70 | 4.67
6 | 14 h | 35.1 h | CC(=O)NCC(=O)N1CCC[C@H]1C(=O)N[C@@H](CCC(N)=O)C(=O)NCC(=O)N[C@@H](CC(C)C)C(=O)N[C@@H](C)C(=O)NCC(=O)N[C@@H](CCC(N)=O)C(=O)N[C@@H](CC(C)C)C(=O)Nc1ccc(COC(=O)O[C@@H](C(=O)O[C@H]2C[C@@]3(O)[C@@H](OC(=O)c4ccccc4)[C@@H]4[C@]5(OC(C)=O)CO[C@@H]5C[C@H](O)[C@@]4(C)C(=O)[C@H](O)C(=C2C)C3(C)C)[C@@H](NC(=O)OC(C)(C)C)c2ccccc2)cc1 (Ac-GPQGLAGQL-X1) | 8.28 | < 3.70 | 4.66 | 3.78
